Measurements taken from ChEMBL document CHEMBL1153378, “Synthesis and evaluation of myxochelin analogues as antimetastatic agents” (Bioorg Med Chem, 2009).
Active and inactive are the calls of the source. The rule behind the calls is not given here.

Assays:
[1] = Antiinvasive activity against mouse 26-L5 cells assessed as inhibition of cell invasion by Matrigel assay; format: functional, cell-based
[2] = Cytotoxicity against mouse 26-L5 cells after 24 hrs; format: functional, cell-based
Method in brief: (§1)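 Murine colon 26-L5 carcinoma cells at 1 × 10⁴ cells/well in RPMI with 10% FCS and L-glutamine, exposed to test compound at various concentrations (DMSO solutions) for 24 h. Wells PBS-washed, crystal violet stain 30 min, dye extracted with 30% acetic acid, absorbance read at 590 nm. Mean ± SD; Student's two-tailed t-test vs control.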

[3] = Cytotoxicity against mouse 26-L5 cells at 5.6 uM after 24 hrs; format: functional; method in brief: as §1
[4] = Antiinvasive activity against mouse 26-L5 cells assessed as inhibition of cell invasion at 2.5 uM by Matrigel assay; format: functional
[5] = Cytotoxicity against mouse 26-L5 cells at 7.5 uM after 24 hrs; format: functional; method in brief: as §1
[6] = target: 72 kDa type IV collagenase (Mus musculus) (UniProt P33434); experiment: Inhibition of MMP2 in mouse 26-L5 cells at 0.25 uM by gelatin based zymography assay; format: cell-based
72 kDa type IV collagenase (Mus musculus), sequence (P33434 whole entry): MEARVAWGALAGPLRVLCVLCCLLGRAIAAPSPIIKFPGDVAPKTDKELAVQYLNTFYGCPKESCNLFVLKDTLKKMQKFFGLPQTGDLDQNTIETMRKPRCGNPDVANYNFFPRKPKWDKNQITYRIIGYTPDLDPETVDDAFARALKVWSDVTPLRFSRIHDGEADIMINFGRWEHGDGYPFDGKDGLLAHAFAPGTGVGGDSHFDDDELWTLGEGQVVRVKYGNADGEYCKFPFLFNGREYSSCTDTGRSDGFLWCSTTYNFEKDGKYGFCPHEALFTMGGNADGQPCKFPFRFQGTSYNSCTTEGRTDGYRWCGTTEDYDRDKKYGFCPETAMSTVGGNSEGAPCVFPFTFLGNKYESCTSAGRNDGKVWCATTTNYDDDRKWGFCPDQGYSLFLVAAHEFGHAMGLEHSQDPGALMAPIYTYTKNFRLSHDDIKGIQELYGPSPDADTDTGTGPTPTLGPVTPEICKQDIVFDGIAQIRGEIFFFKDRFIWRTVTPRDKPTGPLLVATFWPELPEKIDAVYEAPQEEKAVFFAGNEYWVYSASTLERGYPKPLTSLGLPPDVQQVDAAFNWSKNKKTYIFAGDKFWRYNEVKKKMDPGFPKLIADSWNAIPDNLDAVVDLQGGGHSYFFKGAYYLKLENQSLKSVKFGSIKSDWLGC
Method in brief: (§2)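 Gelatin zymography: conditioned medium of colon 26-L5 cells run non-reducing on 10% SDS–PAGE with 0.1% gelatin. Gels rinsed twice 1 h at room temperature (50 mM Tris–HCl, 2.5% Triton X-100, 5 mM CaCl₂, 0.05% NaN₃), strips incubated 24 h at 37 °C in reaction buffer with test compound at various concentrations, then Coomassie stained. Mean ± SD, two-tailed t-test.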

[7] = target: Matrix metalloproteinase-9 (Mus musculus) (UniProt P41245); experiment: Inhibition of MMP9 in mouse 26-L5 cells at 0.25 uM by gelatin based zymography assay; format: cell-based; method in brief: as §2
Matrix metalloproteinase-9 (Mus musculus), sequence (P41245 whole entry): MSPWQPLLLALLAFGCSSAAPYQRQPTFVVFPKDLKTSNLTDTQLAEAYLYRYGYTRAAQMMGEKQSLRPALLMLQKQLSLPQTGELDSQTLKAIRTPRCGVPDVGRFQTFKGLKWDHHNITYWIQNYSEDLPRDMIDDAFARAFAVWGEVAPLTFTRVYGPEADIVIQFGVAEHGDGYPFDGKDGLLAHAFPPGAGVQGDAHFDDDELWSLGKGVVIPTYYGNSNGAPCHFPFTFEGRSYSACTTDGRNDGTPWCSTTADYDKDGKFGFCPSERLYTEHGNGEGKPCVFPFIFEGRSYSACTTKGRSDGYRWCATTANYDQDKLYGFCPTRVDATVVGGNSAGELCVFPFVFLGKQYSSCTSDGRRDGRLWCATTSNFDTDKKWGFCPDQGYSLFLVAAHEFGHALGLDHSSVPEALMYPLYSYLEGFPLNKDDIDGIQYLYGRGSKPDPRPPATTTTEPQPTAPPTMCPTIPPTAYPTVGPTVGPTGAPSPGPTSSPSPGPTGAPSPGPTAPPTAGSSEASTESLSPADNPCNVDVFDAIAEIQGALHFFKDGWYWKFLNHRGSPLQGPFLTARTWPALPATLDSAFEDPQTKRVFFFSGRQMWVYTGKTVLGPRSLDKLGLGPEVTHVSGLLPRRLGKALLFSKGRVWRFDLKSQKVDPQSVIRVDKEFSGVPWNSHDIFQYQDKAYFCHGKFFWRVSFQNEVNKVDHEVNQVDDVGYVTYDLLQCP

[8] = Antimetastatic activity against mouse 26-L5 cells xenografted BALB/c mouse assessed as inhibition of lung tumor metastasis at 50 mg/kg, ip dosed once daily for 14 days; format: functional; conditions: 336 h, route intraperitoneal
Method in brief: (§3)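 BALB/c mice injected iv via tail vein with colon 26-L5 cells in cold PBS; compound given ip at 50 mg/kg (1 mg/mouse in 200 µL PBS); controls received 200 µL PBS. Body weight followed; mice killed 14 days after inoculation, lungs fixed in Bouin's solution, surface colonies counted under dissecting microscope. Student's two-tailed t-test.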

Mus musculus [9] = experiment: Toxicity in mouse 26-L5 cells xenografted BALB/c mouse assessed as body weight loss at 50 mg/kg, ip dosed once daily for 14 days; format: organism-based; design: dose 50 mg/kg, route intraperitoneal; conditions: in vivo, 336 h; method in brief: as §3
Mus musculus [10] = species on record: Mus musculus; experiment: Inhibition of cell migration of mouse 26-L5 cells at 2.5 uM by Matrigel assay; format: functional
Mus musculus [11] = species on record: Mus musculus; experiment: Inhibition of mouse 26-L5 cells adhesion to extracellular matrix proteins at 2.5 uM after 24 hrs by crystal violet assay; format: functional
Method in brief: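 Colon 26-L5 cells pre-treated with compound 24 h at 37 °C, 5% CO₂, then resuspended in RPMI/10% FCS/L-glutamine and seeded at 4 × 10⁴ cells/well on fibronectin- or Matrigel-coated wells. Attachment 1 h at 37 °C; non-adherent cells aspirated; adherent cells fixed in 20% formalin 4 °C 1 h, crystal violet stained 30 min. Mean ± SD, two-tailed t-test.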

[12] = target: 72 kDa type IV collagenase (Mus musculus) (UniProt P33434); experiment: Inhibition of MMP2 in mouse 26-L5 cells at 2.5 uM by gelatin based zymography assay; format: cell-based; method in brief: as §2
[13] = target: Matrix metalloproteinase-9 (Mus musculus) (UniProt P41245); experiment: Inhibition of MMP9 in mouse 26-L5 cells at 2.5 uM by gelatin based zymography assay; format: cell-based; method in brief: as §2

| Structure (SMILES) | IC50 [1] [nM] | IC50 [2] [nM] | inhibition at 2.5 µM [4] [%] | inhibition at 7.5 µM [5] [%] | further results |
| --- | --- | --- | --- | --- | --- |
| O=C(NCCCC[C@@H](CNC(=O)c1cccc(O)c1O)NC(=O)c1cccc(O)c1O)c1cccc(O)c1O | 520 | > 5600 |  |  | inhibition at 5.6 µM [3]: 0% |
| O=C(NCCCC[C@H](NC(=O)c1cccc(O)c1O)C(=O)O)c1cccc(O)c1O | > 2500 | > 7500 | 30 | 0 |  |
| COC(=O)[C@H](CCCCCNC(=O)c1cccc(O)c1O)NC(=O)c1cccc(O)c1O | 1700 | 1600 |  |  |  |
| NC(=O)[C@H](CCCCNC(=O)c1cccc(O)c1O)NC(=O)c1cccc(O)c1O | 91 | > 7500 |  | 0 | inhibition [6]: 44%; inhibition [7]: 33%; inhibition in vivo at 50 mg/kg [8]: 35%; Activity (Mus musculus [9]): Non-toxic; inhibition (Mus musculus [10]): inactive; inhibition (Mus musculus [11]): inactive |
| NC(=O)[C@H](CCCCNC(=O)c1cccc(O)c1O)NC(=O)c1ccccc1 | 260 | > 7500 |  | 0 |  |
| COC(=O)[C@H](CCCCNC(=O)c1cccc(O)c1O)NC(=O)c1ccccc1 | 1000 | > 7500 |  | 0 |  |
| O=C(NCCCC[C@H](CO)NC(=O)c1cccc(O)c1O)c1cccc(O)c1O | 2200 | > 7500 |  | 30 |  |
| COC(=O)[C@H](CCCCNC(=O)c1cccc(OC)c1OC)NC(=O)c1cccc(OC)c1OC | > 2500 | > 7500 | 25 | 0 |  |
| COC(=O)[C@H](CCCNC(=O)c1cccc(O)c1O)NC(=O)c1cccc(O)c1O | 2500 | > 7500 |  | 45 |  |
| O=C(NCCCC[C@H](NC(=O)c1cccc(O)c1O)C(=O)NO)c1cccc(O)c1O | 980 | > 7500 |  | 0 |  |
| COC(=O)[C@H](CCCCNC(=O)c1ccccc1)NC(=O)c1cccc(O)c1O | > 2500 | > 7500 | 0 | 0 |  |
| O=C(NCCCC[C@@H](CO)NC(=O)c1cccc(O)c1O)c1cccc(O)c1O | 590 | > 7500 |  | 20 | inhibition [12]: 35%; inhibition [13]: 39%; inhibition (Mus musculus [10]): inactive; inhibition (Mus musculus [11]): inactive |
| COC(=O)[C@H](CCCCNC(=O)c1cccc(O)c1O)NC(C)=O | 2400 | > 7500 |  | 0 |  |
| COC(=O)[C@H](CCCCNC(=O)c1cccc(O)c1O)NC(=O)c1cccc(O)c1O | 1500 | > 7500 |  | 10 |  |
| COC(=O)[C@H](CCNC(=O)c1cccc(O)c1O)NC(=O)c1cccc(O)c1O | > 2500 | > 7500 | 40 | 13 |  |
| NC[C@H](CCCCNC(=O)c1cccc(O)c1O)NC(=O)c1cccc(O)c1O | 730 | > 7500 |  | 40 |  |
| N#C[C@H](CCCCNC(=O)c1cccc(O)c1O)NC(=O)c1cccc(O)c1O | > 2500 | 7500 | 45 |  |  |
| O=C(NCCCCCNC(=O)c1cccc(O)c1O)c1cccc(O)c1O | > 2500 | 2700 | 45 |  |  |
